# Measured values reported in ChEMBL document CHEMBL1138085, “Thiazolo[5,4-f]quinazolin-9-ones, inhibitors of glycogen synthase kinase-3” (Bioorg Med Chem Lett, 2006).
# Assays:
# [1] = molecular target: Cyclin-dependent kinase 1/cyclin B (Homo sapiens, UniProt P06493); assay: Inhibition of CDK1/cyclinB in presence of 15 uM ATP; assay type: protein-complex assay
# [2] = molecular target: Glycogen synthase kinase-3 (Homo sapiens, UniProt P49840+P49841); assay: Inhibition of GSK3alpha/beta in presence of 15 uM ATP; assay type: protein assay
# Summary of the method: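 Assayed against GSK-3α/β using GS-1 peptide as substrate, final ATP 15 μM; conditions otherwise follow earlier published method.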
# [3] = molecular target: Cyclin-dependent kinase 5/CDK5 activator 1 (Homo sapiens, UniProt Q00535); assay: Inhibition of CDK5/p25 in presence of 15 uM ATP; assay type: protein-complex assay
# Sequence of Cyclin-dependent kinase 5/CDK5 activator 1 (Q00535 whole entry): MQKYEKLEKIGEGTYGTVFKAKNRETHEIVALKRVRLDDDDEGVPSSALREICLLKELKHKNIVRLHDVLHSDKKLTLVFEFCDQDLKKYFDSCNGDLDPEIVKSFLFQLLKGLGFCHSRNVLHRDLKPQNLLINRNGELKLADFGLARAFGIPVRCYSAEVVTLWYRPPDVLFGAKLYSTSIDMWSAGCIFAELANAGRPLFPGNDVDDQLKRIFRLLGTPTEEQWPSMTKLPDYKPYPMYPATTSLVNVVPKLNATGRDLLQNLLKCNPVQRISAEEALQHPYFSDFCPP
# Sequence of Cyclin-dependent kinase 5/CDK5 activator 1 (Q15078 whole entry, further chain): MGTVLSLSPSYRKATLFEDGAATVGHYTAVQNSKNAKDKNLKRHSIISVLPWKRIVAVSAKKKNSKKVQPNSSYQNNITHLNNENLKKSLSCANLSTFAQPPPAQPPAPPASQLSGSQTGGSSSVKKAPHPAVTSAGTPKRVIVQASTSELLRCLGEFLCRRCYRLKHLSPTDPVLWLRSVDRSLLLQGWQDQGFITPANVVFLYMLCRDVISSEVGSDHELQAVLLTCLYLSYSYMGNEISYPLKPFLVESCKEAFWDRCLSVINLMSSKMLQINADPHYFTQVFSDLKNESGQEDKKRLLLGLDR
# Summary of the method: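 Kinase activity assayed with histone H1 as protein substrate and ATP at 15 μM final; procedure otherwise as previously described.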
IC50 [1],IC50 [2],IC50 [3],SMILES
> 100 µM,4.2 µM,> 100 µM,CCn1cnc2ccc3nc(C4=NCCN4)sc3c2c1=O
,> 10 µM,> 10 µM,O=c1c2c(ccc3nc(C4=NCCN4)sc32)ncn1Cc1ccccc1
10 µM,0.56 µM,4 µM,CC(C)n1cnc2ccc3nc(C(=N)NCCN(C)C)sc3c2c1=O
,7.2 µM,,CCn1cnc2ccc3nc(C(=N)NC(C)C)sc3c2c1=O
> 10 µM,> 10 µM,> 10 µM,CC(C)CCn1cnc2ccc3nc(C4=NCCN4)sc3c2c1=O
> 100 µM,1.6 µM,> 100 µM,CCCn1cnc2ccc3nc(C4=NCCN4)sc3c2c1=O
> 100 µM,1.6 µM,> 100 µM,CC(C)n1cnc2ccc3nc(C4=NCCN4)sc3c2c1=O
> 10 µM,> 10 µM,,COc1ccc(Cn2cnc3ccc4nc(C5=NCCN5)sc4c3c2=O)cc1
85 µM,4.6 µM,> 100 µM,CC(C)Cn1cnc2ccc3nc(C4=NCCN4)sc3c2c1=O
,9.4 µM,,CC(C)NC(=N)c1nc2ccc3ncn(C(C)C)c(=O)c3c2s1
,1.3 µM,,CCn1cnc2ccc3nc(C(=N)NCCN(C)C)sc3c2c1=O
